Assay outcomes deposited in PubChem by NMMLSC.
Compounds with a hit are over-represented: about 2.3% of the library has one in this group of screens.
MEKK2 WT-MEK5 – raises or lowers MEK5 binding to wildtype human MEKK2 PB1 domain; Q9Y2U5; bead flow cytometry, Alexa488-MEK5 binding to MEKK2 WT; actives lie on both sides; binding response (% of control), % at 10 µM; hit rate 1.1% among 290,000; in the data active = binding response below about 67% or above about 130%
MEKK2mut PB1 HTS – signal of MEK5 binding to mutant human MEKK2 PB1 domain; bead flow cytometry, Alexa488-MEK5 binding to MEKK2 mutant; percent response, % at 10 µM; hit rate 0.35% among 290,000; AID 1530; in the data active = percent response above about 24%, passing the limit was not always enough
ABCB1 inh – inhibitors of human ABCB1 transporter, ABCG2 counter-screen | CCRF-Adr cells, JC-1 efflux, flow cytometry | P08183 | inhibition, % at 6.6 µM | hit rate 0.067% among 190,000 | AID 1326; in the data active = inhibition above about 40%;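 note: higher value means more JC-1 retained so stronger ABCB1 efflux block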
MEKK3 PB1 HTS – MEKK3-MEK5 PB1 interaction, increase or decrease; binding response (% of control), % at 10 µM; hit rate 1.4% among 290,000; Q99759; bead-based flow cytometry, Alexa488-MEK5 binding to MEKK3; actives lie on both sides; 0 = blocked by unlabeled MEK5, 100 = vehicle; AID 1529;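 active = binding response more than 3 SD above or below the average of its plate-row segment, actives on both sides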;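 note: Alexa488 bead fluorescence after subtracting the streptavidin-only scavenger bead signal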
Target sequence (Q99759 whole entry, looked up): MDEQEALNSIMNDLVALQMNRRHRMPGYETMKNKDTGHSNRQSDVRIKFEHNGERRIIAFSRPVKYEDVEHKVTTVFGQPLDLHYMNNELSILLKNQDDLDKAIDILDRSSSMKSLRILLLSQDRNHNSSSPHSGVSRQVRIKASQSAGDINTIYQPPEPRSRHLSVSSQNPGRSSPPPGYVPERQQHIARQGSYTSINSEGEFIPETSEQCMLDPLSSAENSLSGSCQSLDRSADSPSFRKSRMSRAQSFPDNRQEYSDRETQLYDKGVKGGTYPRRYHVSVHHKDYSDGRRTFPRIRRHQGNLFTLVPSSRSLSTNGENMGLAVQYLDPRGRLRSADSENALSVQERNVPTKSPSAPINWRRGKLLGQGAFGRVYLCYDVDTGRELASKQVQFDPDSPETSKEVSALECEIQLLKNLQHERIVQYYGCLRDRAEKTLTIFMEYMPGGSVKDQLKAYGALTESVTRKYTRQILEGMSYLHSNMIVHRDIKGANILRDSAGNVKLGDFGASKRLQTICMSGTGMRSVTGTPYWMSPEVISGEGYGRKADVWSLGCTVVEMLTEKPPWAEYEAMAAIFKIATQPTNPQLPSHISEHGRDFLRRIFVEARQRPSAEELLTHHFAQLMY
ABCG2 block – inhibitors of human ABCG2 transporter, ABCB1 counter-screen; IgMXP3 cells, JC-1 efflux, flow cytometry; inhibition, % at 6.6 µM; hit rate 0.1% among 190,000; AID 1325;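 active = inhibition above 80%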
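Incubation: cells with compound and JC-1, 10 min at 25 °C, rotating, no wash / Test system: IgMXP3 (ABCG2) plus far-red-tagged CCRF-Adr (ABCB1) cells / Compound dosing: one concentration, 6.6 µM final / Also added: JC-1 fluorescent substrate / Evaluation: efflux inhibition in percent versus controls / Detection: flow cytometry, 530 nm JC-1 signal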
MEKK2wt confirm – raises or lowers MEK5 binding to wildtype human MEKK2, retest | hit rate 2.4% among 5,900 | binding response (% of control), % at 10 µM | shares compounds with MEKK3 PB1 HTS | bead flow cytometry, Alexa488-MEK5 binding to MEKK2 WT; actives lie on both sides; in the data active = binding response below about 16% or above about 210%; inactive = in between
MEKK2mut confirm – signal of MEK5 binding to mutant human MEKK2, retest. bead flow cytometry, Alexa488-MEK5 binding to MEKK2 mutant. percent response, % at 10 µM. hit rate 2% among 5,900. shares compounds with MEKK3 PB1 HTS; in the data active = percent response mostly above about 71%, no sharp cut-off; inactive = mostly below about 38%;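 note: higher means compound restores mutant binding toward wildtype level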
MEKK3-MEK5 inh – confirmation of inhibitors of MEK5 binding to human MEKK3. shares compounds with MEKK3 PB1 HTS. bead flow cytometry, Alexa488-MEK5 binding to MEKK3; stronger effect = lower value. binding response (% of control), % at 10 µM. hit rate 1.8% among 5,900;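 active = binding response below 72% of control, or above a set upper limit, though filed actives all read lower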
Hits are given with their value; i = inactive; nt = not tested or not shown; + = active, no number; [ ] = another dose, or the depositor's remark.

SMILES	MEKK2 WT-MEK5	MEKK2mut PB1 HTS	ABCB1 inh	MEKK3 PB1 HTS	ABCG2 block	MEKK2wt confirm	MEKK2mut confirm	MEKK3-MEK5 inh
COCC(=O)N1CCC(Oc2ccc(C(=O)NCCc3ccncc3)cc2)CC1	610	+	i	128	i	i	i	i
COC(=O)CC1C(=O)NCCN1C(=O)c1ccc([N+](=O)[O-])cc1 (configuration not stated)	i	i	nt	i	nt	nt	nt	nt
COc1ccc2ccccc2c1/C=N/NC(=S)Nc1cc(S(=O)(=O)N2CCOCC2)ccc1N1CCOCC1	i	i	i	133	i	i	i	i
COc1ccc2c(c1)nc(SCC(C)O)n2C (configuration not stated)	i	i	i	132	i	i	i	i
COCCN(Cc1ccc(C)c(Br)c1)C(=O)Cn1cnc(S(=O)(=O)N2CCCC2)c1	i	i	nt	i	nt	nt	nt	nt
Cc1ccc(CSc2nc3ccsc3c(=O)n2Cc2ccccn2)cc1	i	i	i	139	i	i	i	i
CN(Cc1cccs1)C(=O)CNC(=O)c1ccco1	i	i	nt	i	nt	nt	nt	nt
O=[N+]([O-])c1cccc(NC(=S)N2CCc3ccccc32)c1	i	i	nt	i	nt	nt	nt	nt
Cc1ccnc(NC(=O)/C=C/c2cccs2)c1	178	58	i	i	i	i	i	i
CCCCCCC(C)OC(=O)Nc1cccc2ccccc12 (configuration not stated)	i	i	nt	70[inhibitor]	nt	i	i	i
O=[N+]([O-])c1ccc(Cl)c(S(=O)(=O)n2ccnc2)c1	i	i	nt	130	nt	i	i	i
CCOc1ccc(OCC)c(S(=O)(=O)n2ccnc2C)c1	i	25	nt	i	nt	i	i	i
O=C(Cc1ccc([N+](=O)[O-])cc1)NCc1ccccc1Cl	i	i	i	146	i	i	i	i
N/C(Cc1ccc([N+](=O)[O-])cc1)=N\OC(=O)c1ccc(Br)cc1	i	i	i	132.0	i	i	i	i
O=C(CSc1cccc[n+]1[O-])N1CCCc2ccccc21	25[inhibitor]	i	i	i	i	i	i	i
COCCCNC(=O)CN(Cc1ccccc1)S(=O)(=O)c1ccccc1	i	27	nt	i	nt	i	i	i
O=c1[nH]c(=S)[nH]c2c1C(c1cc([N+](=O)[O-])c(N3CCOCC3)cc1N1CCOCC1)O2 (configuration not stated)	i	i	i	142	i	i	i	i
Cc1cc(-c2n[nH]c(=S)n2/N=C/c2ccc(Cl)c([N+](=O)[O-])c2)n[nH]1	i	i	i	155	i	i	i	i
CCc1[nH]nc(C(=O)NC2CCCc3c2cnn3-c2cc(C)cc(C)c2)c1C (configuration not stated)	i	i	nt	i	nt	nt	nt	nt
ClCc1nc2ccccc2c2ccccc12	i	i	nt	i	nt	nt	nt	nt
NC(=O)N/N=C/c1coc2ccc(O)cc2c1=O	i	i	nt	45[inhibitor]	nt	i	i	i
CC1CCCCN1C(=O)CCNC(=O)Cn1cnc2ccccc2c1=O (configuration not stated)	i	i	nt	i	nt	nt	nt	nt
Clc1ccc(SCc2csc(N3CCOCC3)n2)cc1	i	i	nt	74[inhibitor]	nt	i	i	i
CCCCc1n[nH]c(=S)n1Cc1ccc(C)cc1	i	i	i	48.0[inhibitor]	i	i	i	i
CC(C)(C)c1ccc(NC(=O)c2ccc(=O)[nH]n2)cc1	i	i	nt	i	nt	nt	nt	nt
SMILES	MEKK2 WT-MEK5	MEKK2mut PB1 HTS	ABCB1 inh	MEKK3 PB1 HTS	ABCG2 block	MEKK2wt confirm	MEKK2mut confirm	MEKK3-MEK5 inh
Cc1c(Cl)cccc1N(CC(=O)NC(C)c1ccccc1)S(C)(=O)=O (configuration not stated)	i	i	nt	i	nt	nt	nt	nt
COc1cc(OC)c(C(=O)OCC(=O)Nc2ccccc2Cl)cc1OC	i	i	nt	i	nt	nt	nt	nt
CN1CCOc2cc(S(=O)(=O)NCc3ccc(S(N)(=O)=O)cc3)ccc21	i	i	nt	i	nt	nt	nt	nt
COC(=O)C1=C(C)NC(=S)NC1c1ccc(OCC(=O)N2CCCCC2)c(OC)c1 (configuration not stated)	i	i	nt	i	nt	nt	nt	nt
O=[N+]([O-])c1ccc(N2CCN(C(=S)c3cccc([N+](=O)[O-])c3)CC2)cc1	i	i	nt	i	nt	nt	nt	nt
COc1ccc(-c2noc(CNS(=O)(=O)c3ccc(NC(C)=O)cc3)n2)cc1OC	i	i	nt	i	nt	nt	nt	nt
CN1CCc2c(sc3c2C(=O)NC(c2cccs2)N3)C1 (configuration not stated)	i	i	i	i	i	nt	nt	nt
O=C1NNC(c2ccccc2)=N/C1=C\c1ccco1	44[inhibitor]	i	nt	i	nt	i	i	i
COC(=O)c1ccc(C(=O)N2CCCC(N3CCN(c4ccc(F)cc4)CC3)C2)nc1 (configuration not stated)	i	i	nt	i	nt	nt	nt	nt
O=C(COC(=O)C1C2CC3OC(=O)C1C3C2)Nc1cccc(C(F)(F)F)c1 (configuration not stated)	i	i	nt	i	nt	nt	nt	nt
CCc1cccc(NC(=O)C2CCCN(S(=O)(=O)c3cccs3)C2)c1 (configuration not stated)	i	i	nt	i	nt	nt	nt	nt
CN1CCN(C(=O)C23CCC(C)(C(=O)C2Br)C3(C)C)CC1 (configuration not stated)	i	i	nt	135	nt	i	i	i
Cc1nc([N+](=O)[O-])cn1CC(=O)c1ccc(OC(F)(F)F)cc1	i	i	nt	i	nt	nt	nt	nt
CCOc1cc(C(=O)NC2CC(C)(C)NC(C)(C)C2)cc(OCC)c1OCC	i	i	nt	i	nt	nt	nt	nt
COc1ccccc1NS(=O)(=O)c1cc(NC(=O)Nc2ccc(Cl)cc2Cl)ccc1N1CCCCC1	i	i	i	i	i	nt	nt	nt
CCC(C)(O)c1[nH]c2ccc(C(F)(F)F)cc2c1C (configuration not stated)	i	i	nt	i	nt	nt	nt	nt
